Reference: ChEMBL document CHEMBL2046422, “Structure-activity relationship of nonacidic quinazolinone inhibitors of human microsomal prostaglandin synthase 1 (mPGES 1)” (J Med Chem, 2012)

How the values were obtained:
[1] = molecular target: T1, Prostaglandin E synthase (Homo sapiens) (UniProt O14684); assay: Inhibition of mPGES-1 derived from IL1beta and TNFalpha stimulated human HeLa cells microsomal fraction using PGH2 as substrate at 1 uM preincubated for 30 mins prior to substrate addition measured after 1 min by LC-MS/MS analysis relative to control
T1 sequence (whole entry): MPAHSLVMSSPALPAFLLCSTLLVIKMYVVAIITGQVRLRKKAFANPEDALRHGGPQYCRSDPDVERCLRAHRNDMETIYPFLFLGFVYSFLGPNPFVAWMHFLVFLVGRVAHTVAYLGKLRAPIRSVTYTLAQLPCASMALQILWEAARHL
Outline: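 Microsomes were pelleted by ultracentrifugation and resuspended in buffer with 2.5 mM GSH; protein was measured by Bradford. PGE₂ was read by LC-MS/MS after solid-phase extraction with deuterated standards; n ≥ 3.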

[2] = molecular target: T2, Prostaglandin G/H synthase 1 (Ovis aries) (UniProt P05979); assay: Inhibition of ovine COX1-mediated PGE2 synthesis using PGH2 as substrate at 1 uM by LC-MS/MS analysis relative to control
T2 sequence (whole entry): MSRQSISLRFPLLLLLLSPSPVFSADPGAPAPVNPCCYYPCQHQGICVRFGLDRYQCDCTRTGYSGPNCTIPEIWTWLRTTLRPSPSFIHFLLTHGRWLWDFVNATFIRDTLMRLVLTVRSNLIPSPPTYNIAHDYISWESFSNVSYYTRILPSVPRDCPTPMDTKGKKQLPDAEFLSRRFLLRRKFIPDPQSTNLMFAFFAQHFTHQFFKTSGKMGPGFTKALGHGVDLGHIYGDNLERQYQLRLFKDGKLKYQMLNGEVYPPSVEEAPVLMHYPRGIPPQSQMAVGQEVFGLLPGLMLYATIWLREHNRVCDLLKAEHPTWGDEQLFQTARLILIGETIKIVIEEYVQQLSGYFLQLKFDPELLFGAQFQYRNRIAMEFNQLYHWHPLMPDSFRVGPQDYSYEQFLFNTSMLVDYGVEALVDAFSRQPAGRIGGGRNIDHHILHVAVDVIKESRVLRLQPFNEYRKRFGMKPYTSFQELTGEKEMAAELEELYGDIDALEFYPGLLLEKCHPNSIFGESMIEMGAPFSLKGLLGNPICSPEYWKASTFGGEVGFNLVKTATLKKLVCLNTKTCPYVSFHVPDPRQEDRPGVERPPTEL
Outline: (§1)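 Direct enzyme test with a COX inhibitor screening kit, run per the kit protocol: COX-1 was ovine, COX-2 human recombinant. […] Prostaglandins were quantified by LC-MS/MS after solid-phase extraction. Mean of n ≥ 3.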

[3] = molecular target: T1, Prostaglandin E synthase (Homo sapiens); assay: Inhibition of mPGES-1 in IL1beta and TNFalpha-stimulated human HeLa cells assessed as PGE2 level after 24 hrs by LC-MS/MS analysis; format: cell-based
Outline: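 HeLa cells (2 × 10⁴) were grown 24 h at 37 °C. The medium was then replaced with IL-1β (1 ng/mL) + TNFα (5 ng/mL), or PBS for unstimulated controls, together with compound at 1, 10 or 100 μM, or DMSO, for 24 h at 37 °C. Supernatant PGE₂ was quantified by LC-MS/MS after solid-phase extraction with deuterated standards. Inhibition is percent of DMSO control corrected for unstimulated background, SEM, n ≥ 3.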

[4] = molecular target: T3, Prostaglandin E synthase (Mus musculus) (UniProt Q9JM51); assay: Inhibition of mPGES-1 derived from LPS stimulated mouse NIH3T3 cells microsomal fraction using PGH2 as substrate at 1 uM preincubated for 30 mins prior to substrate addition measured after 1 min by LC-MS/MS analysis relative to control
T3 sequence (whole entry): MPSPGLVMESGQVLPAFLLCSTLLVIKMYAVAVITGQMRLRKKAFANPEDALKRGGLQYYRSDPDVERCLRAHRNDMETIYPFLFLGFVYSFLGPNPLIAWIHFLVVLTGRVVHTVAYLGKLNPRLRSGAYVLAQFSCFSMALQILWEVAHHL

[5] = molecular target: T3, Prostaglandin E synthase (Mus musculus); assay: Inhibition of mPGES-1 derived from LPS stimulated mouse RAW264.7 cells microsomal fraction using PGH2 as substrate at 1 uM preincubated for 30 mins prior to substrate addition measured after 1 min by LC-MS/MS analysis relative to control
Outline: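 Microsomes came from RAW 264.7 cells stimulated with LPS for 16 h. They were prepared by sonication and ultracentrifugation in 0.1 M potassium phosphate, pH 7.4, with GSH and protease inhibitors, and resuspended with 2.5 mM GSH; protein was measured by Bradford. Compound was tested at the stated final concentration. PGE₂ was quantified by LC-MS/MS after solid-phase extraction with PGE₂-d₄/PGD₂-d₄ standards; SEM, n ≥ 3.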

HeLa = assay: Cytotoxicity against IL1beta and TNFalpha-stimulated human HeLa cells at 1 to 10 uM after 24 hrs by WST1 assay; format: cell-based
Outline: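 HeLa cells were seeded at 3 × 10³ per well and grown 24 h at 37 °C. They were then stimulated with IL-1β (1 ng/mL) + TNFα (5 ng/mL) while treated with compound at 1, 10 or 100 μM, or DMSO, for 24 h. WST-1 was added for 90–150 min and absorbance read at 450 nm against 620 nm. Viability is percent of DMSO control, SEM, n ≥ 3.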

[6] = molecular target: T4, Prostaglandin G/H synthase 2 (Homo sapiens) (UniProt P35354); assay: Inhibition of human recombinant COX2-mediated PGE2 synthesis using PGH2 as substrate at 1 uM by LC-MS/MS analysis relative to control; outline: as §1
T4 sequence (whole entry): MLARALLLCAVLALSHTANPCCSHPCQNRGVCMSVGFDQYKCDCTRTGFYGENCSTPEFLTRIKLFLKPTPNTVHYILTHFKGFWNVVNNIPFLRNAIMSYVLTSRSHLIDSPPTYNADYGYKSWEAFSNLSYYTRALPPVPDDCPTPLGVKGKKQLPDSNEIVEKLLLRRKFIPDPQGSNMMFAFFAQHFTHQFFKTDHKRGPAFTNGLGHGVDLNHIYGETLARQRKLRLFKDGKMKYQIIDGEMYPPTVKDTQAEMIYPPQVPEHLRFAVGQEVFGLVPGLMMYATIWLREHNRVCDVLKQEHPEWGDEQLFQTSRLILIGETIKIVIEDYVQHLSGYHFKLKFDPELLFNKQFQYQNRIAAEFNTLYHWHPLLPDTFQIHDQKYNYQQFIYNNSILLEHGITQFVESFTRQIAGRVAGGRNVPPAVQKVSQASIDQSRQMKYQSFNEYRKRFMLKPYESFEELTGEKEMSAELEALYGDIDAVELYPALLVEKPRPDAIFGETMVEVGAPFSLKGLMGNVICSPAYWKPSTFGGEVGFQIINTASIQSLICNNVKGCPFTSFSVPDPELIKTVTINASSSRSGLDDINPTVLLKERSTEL

[7] = Inhibition of rat recombinant mPGES-1
Prostaglandin E synthase = molecular target: T5, Prostaglandin E synthase (Homo sapiens, UniProt O14684); assay: Inhibition of human recombinant mPGES-1
T5 sequence (O14684 whole entry): T1 sequence (whole entry)

[8] = molecular target: T6, 5-lipoxygenase/FLAP (Homo sapiens) (UniProt P09917+P20292); assay: Inhibition of 5-lipoxygenase/FLAP in calcium ionophore-stimulated human whole blood assessed as residual 12(s)HETE level at 10 uM preincubated for 15 mins prior to calcium ionophore-stimulation measured after 15 mins by LC-MS/MS analysis; format: protein-complex assay
Outline: (§2)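 Heparinized human whole blood (500 μL) was preincubated with compound for 15 min at 37 °C. It was then stimulated with 20 μM calcium ionophore A23187 in autologous plasma for 15 min at 37 °C and chilled on ice for 5 min. Plasma was collected by centrifugation at 4 °C. Eicosanoids were recovered by liquid–liquid extraction with deuterated internal standards and quantified by LC-MS/MS (MRM). Levels are relative to vehicle-treated blood.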

[9] = molecular target: Prostaglandin G/H synthase 1 (Homo sapiens) (UniProt P23219); assay: Inhibition of COX1 in human whole blood assessed as residual PGD2 level at 10 uM after 1 hr by LC-MS/MS analysis relative to control
Sequence of Prostaglandin G/H synthase 1 (Homo sapiens) (P23219 whole entry): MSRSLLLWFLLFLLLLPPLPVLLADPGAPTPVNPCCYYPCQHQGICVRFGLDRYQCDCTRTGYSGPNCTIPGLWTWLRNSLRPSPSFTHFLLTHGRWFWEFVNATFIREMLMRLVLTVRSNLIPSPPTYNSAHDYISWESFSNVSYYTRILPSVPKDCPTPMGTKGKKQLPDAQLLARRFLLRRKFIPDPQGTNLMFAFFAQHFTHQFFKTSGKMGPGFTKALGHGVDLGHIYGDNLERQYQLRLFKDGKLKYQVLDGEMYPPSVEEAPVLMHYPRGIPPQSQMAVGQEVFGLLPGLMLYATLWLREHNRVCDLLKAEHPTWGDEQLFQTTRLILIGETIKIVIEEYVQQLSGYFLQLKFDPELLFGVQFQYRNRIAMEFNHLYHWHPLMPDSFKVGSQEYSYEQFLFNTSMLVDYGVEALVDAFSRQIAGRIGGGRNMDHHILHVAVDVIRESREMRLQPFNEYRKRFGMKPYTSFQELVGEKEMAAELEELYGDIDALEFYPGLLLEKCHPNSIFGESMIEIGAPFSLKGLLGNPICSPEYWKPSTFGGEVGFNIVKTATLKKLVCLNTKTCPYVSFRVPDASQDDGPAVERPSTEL
Outline: (§3)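 Human venous blood was drawn without additives, and compound was added. Samples clotted at 37 °C for 1 h; negative controls were chilled on ice at once. After 5 min on ice, plasma was separated at 4 °C. It was mixed with H₃PO₄, EDTA, BHT and deuterated internal standards, then put through solid-phase extraction. TXB₂ and PGD₂ were measured by LC-MS/MS, relative to vehicle-treated blood.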

[10] = molecular target: T4, Prostaglandin G/H synthase 2 (Homo sapiens); assay: Inhibition of COX2 in LPS-stimulated human whole blood assessed as residual PGF2alpha level at 100 uM preincubated for 15 mins prior to LPS-stimulation measured after 24 hrs by LC-MS/MS analysis relative to control
Outline: (§4)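 Human whole blood received compound in DMSO plus acetylsalicylic acid (10 μg/mL) to block COX-1, 15 min at 37 °C. LPS (10 μg/mL final) in autologous plasma was added to induce COX-2/mPGES-1, and blood was incubated 24 h at 37 °C. Samples were chilled on ice 5 min, and plasma prostaglandins were extracted by solid-phase extraction and quantified by LC-MS/MS. Values are relative to vehicle.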

[11] = molecular target: T6, 5-lipoxygenase/FLAP (Homo sapiens); assay: Inhibition of 5-lipoxygenase/FLAP in calcium ionophore-stimulated human whole blood assessed as residual LTB4 level at 10 uM preincubated for 15 mins prior to calcium ionophore-stimulation measured after 15 mins by LC-MS/MS analysis; format: protein-complex assay; outline: as §2
[12] = molecular target: T6, 5-lipoxygenase/FLAP (Homo sapiens); assay: Inhibition of 5-lipoxygenase/FLAP in calcium ionophore-stimulated human whole blood assessed as residual 15(s)HETE level at 10 uM preincubated for 15 mins prior to calcium ionophore-stimulation measured after 15 mins by LC-MS/MS analysis; format: protein-complex assay; outline: as §2
[13] = molecular target: T4, Prostaglandin G/H synthase 2 (Homo sapiens); assay: Inhibition of COX2 in LPS-stimulated human whole blood assessed as residual PGE2 level at 100 uM preincubated for 15 mins prior to LPS-stimulation measured after 24 hrs by LC-MS/MS analysis relative to control; outline: as §4
[14] = molecular target: Prostaglandin G/H synthase 1 (Homo sapiens) (UniProt P23219); assay: Inhibition of COX1 in human whole blood assessed as residual TXB2 level at 10 uM after 1 hr by LC-MS/MS analysis relative to control; outline: as §3
[15] = molecular target: T6, 5-lipoxygenase/FLAP (Homo sapiens); assay: Inhibition of 5-lipoxygenase/FLAP in calcium ionophore-stimulated human whole blood assessed as residual (+/-)11HETE level at 10 uM preincubated for 15 mins prior to calcium ionophore-stimulation measured after 15 mins by LC-MS/MS analysis; format: protein-complex assay; outline: as §2
[16] = molecular target: T6, 5-lipoxygenase/FLAP (Homo sapiens); assay: Inhibition of 5-lipoxygenase/FLAP in calcium ionophore-stimulated human whole blood assessed as 5(s)HETE level at 10 uM preincubated for 15 mins prior to calcium ionophore-stimulation measured after 15 mins by LC-MS/MS analysis; format: protein-complex assay; set-up: scale not given: the % may be the effect or the level left; outline: as §2

Cc1ccccc1C(=O)Nc1cc2c(=O)n(Cc3ccccc3)c(C)nc2cc1N1CCCC1
inhibition [1]: 37.1%

CCCc1nc2ccc(NC(=O)c3ccccc3)cc2c(=O)n1Cc1ccc(-c2cccc(Cl)c2)cc1
inhibition [1]: 15.3%

O=C(Nc1ccc2nc(Cc3ccccc3)n(Cc3cccc(Cl)c3)c(=O)c2c1)c1ccccc1Cl
inhibition [2]: < 0% | inhibition [3]: Dose-dependent effect | inhibition [4]: 17.8% | inhibition [5]: 3.8% | inhibition [1]: 67.2% | Activity (HeLa): Non-toxic | inhibition [6]: < 0%

CCCc1nc2ccc(NC(=O)Nc3ccccc3Cl)cc2c(=O)n1Cc1ccccc1Cl
inhibition [1]: 14.1%

O=C(Nc1ccc(-c2ccc(Cl)c(Cl)c2)cc1)C1=C(O)c2ccccc2S(=O)(=O)N1
IC50 [7]: 1080 nM | IC50 (Prostaglandin E synthase): 16.5 nM

CCCc1nc2ccc(NC(=O)C(C)(C)C)cc2c(=O)n1Cc1ccc(-c2cccc(Cl)c2)cc1
inhibition [1]: 18.8%

CCCc1nc2ccc(NC(=O)c3cccs3)cc2c(=O)n1Cc1ccc(-c2cccc(Cl)c2)cc1
inhibition [1]: 15.6%

CCCc1nc2ccc(NC(=O)c3ccccc3Cl)cc2c(=O)n1Cc1ccccc1Cl
inhibition [2]: 16.1% | Activity [8]: 82.7% | Activity [9]: 89% | Activity [10]: 73.4% | inhibition [4]: 6.6% | inhibition [5]: 15.2% | Activity [11]: 91.3% | Activity [12]: 78.3% | Activity (HeLa): Non-toxic | Activity [13]: 34.2% | Activity [14]: 86.1% | Activity [15]: 75.4% | Activity [16]: 88.1% | inhibition [6]: < 0%

Cc1ccc(-c2cc(C(F)(F)F)nn2-c2ccc(S(N)(=O)=O)cc2)cc1
inhibition [3]: Dose-dependent effect

CCCc1nc2ccc(NC(=O)C3CC3)cc2c(=O)n1Cc1ccc(-c2cccc(OC)c2)cc1
inhibition [1]: 15.9%
